Test results published in article PMC10644204 (Pharmacology Research & Perspectives, 2023).
Several values for one entry are separate records, joined by “and”; a condition that tells them apart may be missing. Identical values can stand only once. Entries after “also recorded” stand apart in the source; their conditions may differ. Like-named read-outs stand apart in the source and are kept apart here.

Tests used:
Format in all cases: in vivo, human
[1] = Plasma pharmacokinetics, part 1 sentinel cohort
How it was run: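 Part 1: healthy participants (n = 8) randomised 3:1 to test compound 500 mg or placebo orally once daily for 7 days, given with a moderate-fat meal (~600 cal, 30% fat) 30 min before dosing. Plasma sampled within 40 min predose on Days 1, 5, 6 and 7, and on Day 7 at 0.5–48 h postdose. Validated UHPLC-MS/MS, range 3.00–1000 ng mL−1.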

[2] = Plasma pharmacokinetics, part 2 main QTc study; conditions: for Cτ, geometric mean (%CVb): moderate-fat meal, Day 7, n = 40
How it was run: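 Moderate-fat meal 30 min before each dose. Plasma sampled predose on Days 1, 5, 6 and 7, and on Day 7 at 0.5–24 h postdose. Test compound assayed by validated UHPLC-MS/MS (3.00–1000 ng mL−1).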

healthy participants [3] = test system: healthy participants
healthy participants [4] = assay: Concentration-QTc analysis
How it was run: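 Part 2: 12-lead ECGs extracted from continuous Holter recordings at baseline (Day −1; −45, −30, −15 min predose Day 1) and on Day 7 predose and 0.5–24 h postdose. ECGs taken before PK blood draws. QTcF by Fridericia. Mixed-effects model of ΔQTcF on plasma test compound concentration, with centred baseline QTcF, treatment and time fixed, and per-participant random slope and intercept.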

healthy participants [5] = assay: Safety assessments
How it was run: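 Part 2 healthy participants confined from Day −2 of period 1 to Day 9 of period 4. […] AEs monitored throughout, recording duration, severity, causality and outcome, alongside safety ECGs, laboratory tests, physical examination and vital signs.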

[6] = GSK'254 500 mg QD, 24 h post-dose
[7] = part 2, GSK'254 100 mg (N = 40)

AUC ([1]; human, plasma, oral, 500 mg): 68800 ng·h/mL
Cmax ([1]; human, plasma, oral, 500 mg): 4440 ng/mL
Cτ, geometric mean (%CVb) ([1]; part 1, GSK'254 500 mg QD 7 days, moderate-fat meal, Day 7, n = 6): 2080 ng mL^−1 and 2080 (32.4) ng mL^−1
Observations of ΔQTcF >30 ms (healthy participants [3]; GSK'254 100 mg QD): no participants
Outliers in HR changes (HR >100 bpm with a >25% increase in ΔHR) (healthy participants [3]; GSK'254 100 mg QD): one participant at one time point
LS mean ΔΔHR, lowest across time points (healthy participants [3]; GSK'254 100 mg QD, 0.5 h post-dose, Day 7): −0.2 (−2.17–1.67) bpm
LS mean ΔΔHR, highest across time points (healthy participants [3]; GSK'254 100 mg QD, 24 h post-dose, Day 7): 2.6 (0.70–4.53) bpm
ΔΔQTcF, LS mean (90% CI) (healthy participants [3]; GSK'254 100 mg QD, Day 7, 0.5 h): 1.0 (−1.60, 3.59) ms
ΔΔQTcF, LS mean (90% CI) (healthy participants [3]; GSK'254 100 mg QD, Day 7, 1 h): 0.6 (−2.06, 3.33) ms
ΔΔQTcF, LS mean (90% CI) (healthy participants [3]; GSK'254 100 mg QD, Day 7, 2 h): 1.7 (−1.27, 4.73) ms
ΔΔQTcF, LS mean (90% CI) (healthy participants [3]; GSK'254 100 mg QD, Day 7, 3 h): 1.5 (−1.45, 4.51) ms
ΔΔQTcF, LS mean (90% CI) (healthy participants [3]; GSK'254 100 mg QD, Day 7, 4 h): 1.0 (−1.59, 3.54) ms
ΔΔQTcF, LS mean (90% CI) (healthy participants [3]; GSK'254 100 mg QD, Day 7, 4.5 h): 1.0 (−1.73, 3.82) ms
ΔΔQTcF, LS mean (90% CI) (healthy participants [3]; GSK'254 100 mg QD, Day 7, 5 h): 0.2 (−2.44, 2.80) ms
ΔΔQTcF, LS mean (90% CI) (healthy participants [3]; GSK'254 100 mg QD, Day 7, 6 h): 1.7 (−1.58, 4.97) ms
ΔΔQTcF, LS mean (90% CI) (healthy participants [3]; GSK'254 100 mg QD, Day 7, 8 h): −0.8 (−3.54, 1.90) ms
ΔΔQTcF, LS mean (90% CI) (healthy participants [3]; GSK'254 100 mg QD, Day 7, 10 h): 0.2 (−2.30, 2.65) ms
ΔΔQTcF, LS mean (90% CI) (healthy participants [3]; GSK'254 100 mg QD, Day 7, 12 h): 0.5 (−2.43, 3.35) ms
ΔΔQTcF, LS mean (90% CI) (healthy participants [3]; GSK'254 100 mg QD, Day 7, 24 h): 0.1 (−2.66, 2.76) ms
ΔΔQTcF, LS mean (90% CI) (healthy participants [3]; GSK'254 100 mg QD, Day 7, […]): 1.4 (−1.30, 4.13) ms
ΔΔQTcF, LS mean (90% CI) (healthy participants [3]; GSK'254 100 mg QD, Day 7, pre-dose): 1.4 (−0.88, 3.77) ms
Maximum LS mean ΔΔQTcF (healthy participants [3]; GSK'254 100 mg QD, at 2 and 6 h post-dose on Day 7): 1.7 ms
Upper bound of the 90% CI of LS mean ΔΔQTcF (healthy participants [3]; GSK'254 100 mg QD, through 24 h post-dose on Day 7): < 10 ms
Observations of ΔQTcF >30 ms (healthy participants [3]; GSK'254 500 mg QD): two participants (three time points)
Outliers in HR changes (HR >100 bpm with a >25% increase in ΔHR) (healthy participants [3]; GSK'254 500 mg QD): one participant at one time point
Largest LS mean ΔΔHR (healthy participants [3]; GSK'254 500 mg QD, 10 h post-dose on Day 7): 5.1 bpm
LS mean placebo-corrected change from baseline in PR, lowest across post-dose time points (healthy participants [3]; [6]): −1.8 (−4.00–0.36) ms
LS mean placebo-corrected change from baseline in QRS, maximum value (healthy participants [3]; [6]): 1.4 ms
ΔΔQTcF, LS mean (90% CI) (healthy participants [3]; GSK'254 500 mg QD, Day 7, 0.5 h): 7.2 (4.59, 9.83) ms
ΔΔQTcF, LS mean (90% CI) (healthy participants [3]; GSK'254 500 mg QD, Day 7, 1 h): 4.1 (1.34, 6.79) ms
ΔΔQTcF, LS mean (90% CI) (healthy participants [3]; GSK'254 500 mg QD, Day 7, 2 h): 6.5 (3.46, 9.55) ms
ΔΔQTcF, LS mean (90% CI) (healthy participants [3]; GSK'254 500 mg QD, Day 7, 3 h): 8.1 (5.06, 11.09) ms
ΔΔQTcF, LS mean (90% CI) (healthy participants [3]; GSK'254 500 mg QD, Day 7, 4 h): 8.6 (6.03, 11.22) ms
ΔΔQTcF, LS mean (90% CI) (healthy participants [3]; GSK'254 500 mg QD, Day 7, 4.5 h): 10.6 (7.75, 13.38) ms
ΔΔQTcF, LS mean (90% CI) (healthy participants [3]; GSK'254 500 mg QD, Day 7, 5 h): 9.6 (6.92, 12.24) ms
ΔΔQTcF, LS mean (90% CI) (healthy participants [3]; GSK'254 500 mg QD, Day 7, 6 h): 8.6 (5.27, 11.89) ms
ΔΔQTcF, LS mean (90% CI) (healthy participants [3]; GSK'254 500 mg QD, Day 7, 8 h): 8.1 (5.34, 10.85) ms
ΔΔQTcF, LS mean (90% CI) (healthy participants [3]; GSK'254 500 mg QD, Day 7, 10 h): 8.6 (6.14, 11.15) ms
ΔΔQTcF, LS mean (90% CI) (healthy participants [3]; GSK'254 500 mg QD, Day 7, 12 h): 6.0 (3.07, 8.89) ms
ΔΔQTcF, LS mean (90% CI) (healthy participants [3]; GSK'254 500 mg QD, Day 7, 24 h): 7.7 (4.94, 10.45) ms
ΔΔQTcF, LS mean (90% CI) (healthy participants [3]; GSK'254 500 mg QD, Day 7, […]): 9.2 (6.44, 11.93) ms
ΔΔQTcF, LS mean (90% CI) (healthy participants [3]; GSK'254 500 mg QD, Day 7, pre-dose): 7.1 (4.74, 9.46) ms
LS mean placebo-corrected change from baseline in PR, highest across post-dose time points (healthy participants [3]; GSK'254 500 mg QD, […] post-dose): 3.2 (0.86–5.57) ms
Maximum LS mean ΔΔQTcF (healthy participants [3]; GSK'254 500 mg QD, at 4.5 h post-dose on Day 7): 10.6 ms and 10.6 (7.75–13.38) ms
Structure (SMILES): C=C(C)[C@@H]1CC[C@]2(NCCN3CCS(=O)(=O)CC3)CC[C@]3(C)[C@H](CC[C@@H]4[C@@]5(C)CC=C(C6=CC[C@@](CF)(C(=O)O)CC6)C(C)(C)[C@@H]5CC[C@]43C)[C@@H]12 [GSK'254]
AUC ([2]; human, plasma, oral, 100 mg): 13800 ng·h/mL
AUC ([2]; human, plasma, oral, 500 mg): 67500 ng·h/mL
Cmax ([2]; human, plasma, oral, 500 mg): 4260 ng/mL
Cτ, geometric mean (%CVb) ([2]; part 2, GSK'254 100 mg QD 7 days): 460 ng mL^−1 and 460 (40.3) ng mL^−1
Cτ, geometric mean (%CVb) ([2]; part 2, GSK'254 500 mg QD 7 days): 2140 ng mL^−1 and 2140 (46.6) ng mL^−1
Geometric mean steady-state exposure values with GSK'254 500 mg relative to GSK'254 100 mg ([2]; part 2, QD 7 days): ~ 5 fold
Clinically relevant effects on cardiac parameters (QTc prolongation, HR, cardiac conduction) (healthy participants [3]; GSK'254 100 mg QD): No clinically relevant effects on cardiac parameters; also recorded: No clinically relevant effects on QTc prolongation, HR, or cardiac conduction
Reports of QTcF >450 to ≤480 ms (healthy participants [3]; GSK'254 100 mg QD): one participant (one time point)
Reports of QTcF >450 to ≤480 ms (healthy participants [3]; GSK'254 500 mg QD): one participant (one time point)
Clinically relevant effects on heart rate or cardiac conduction (PR and QRS intervals) (healthy participants [3]; both GSK'254 doses (100 and 500 mg QD)): Neither GSK'254 dose had clinically relevant effects on heart rate or cardiac conduction; also recorded: neither GSK'254 dose had a clinically relevant effect on cardiac conduction (PR and QRS intervals) or HR
Treatment effect-specific intercept of the concentration-QTc model (healthy participants [4]; Day 7): 0.61 ms
Model-predicted ΔΔQTcF at geometric mean GSK'254 Cmax (healthy participants [4]; GSK'254 100 mg): 2.72 ms
Model-predicted ΔΔQTcF at geometric mean GSK'254 Cmax (healthy participants [4]; GSK'254 500 mg): 11.49 ms
Estimated population slope of the concentration-QTc model (healthy participants [4]; ΔΔQTcF vs GSK'254 plasma concentration, Day 7): 0.0025 ms per ng mL^−1
Tolerability (healthy participants [5]; both GSK'254 doses, short-term administration, all AEs mild in intensity): generally well tolerated
AE: Abdominal pain (healthy participants [5]; [7]): 0 n (%)
AE: Acne (healthy participants [5]; [7]): 2 (5) n (%)
AE: Diarrhea (healthy participants [5]; [7]): 0 n (%)
